ATG4B inhibitor = ATG4B (human) cysteine protease inhibition. Q9Y4P1. ATG4B cleavage of LC3-PLA2, NBD-HPC fluorescence, 1 h. inhibition, % at 8.33 µM. actives 0.51% (n = 340,000); in the data active means inhibition above about 40%
GRIN3A LBD mod = modulates the human NR3A ligand-binding domain | NR3A LBD differential scanning fluorimetry, Tm shift; 0% = protein alone, 100% = glycine-bound protein | Tm shift relative to glycine control, % at 25 µM | actives 2.5% (n = 340,000);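 active means melting temperature shift of at least 10% of the positive control shift, at one fixed dose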
SENP1 FRET inh = inhibitors of human SENP1 SUMO protease catalytic domain | recombinant SENP1 catalytic domain, CyPet-SUMO1-YPet FRET cleavage | inhibition, % at 10 µM | actives 0.21% (n = 360,000) | AID 624204;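 active means inhibition at least 30% at 10 µM, raw YFP signal under a set limit, fluorescence ratio 0.5 to 1.5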;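 further: 0% = enzyme with DMSO and 100% = no enzyme wells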
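Test system: hSENP1 catalytic domain, recombinant; Amount: 20 pM final SENP1 enzyme; Medium: Tris pH 8 buffer plus EDTA, NaCl, BME, BSA, NP40, catalase; Schedule: 50 min enzyme reaction, room temperature, light-protected; Technique: FRET fluorescence in CFP and YFP emission channels; Controls: no-enzyme wells low, DMSO-plus-enzyme wells high control.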
NadD block = NadD (S. aureus) enzyme inhibition; purified NadD enzyme, colorimetric absorbance read-out; inhibition, % at 20 µM; actives 0.78% (n = 360,000); AID 602399; in the data active means inhibition above about 26%
UCH37 DUB inh = human UCH37 deubiquitinating enzyme inhibition; purified proteasome/UCH37, Ub-AMC cleavage fluorescence; inhibition, % (concentration not given with the values); actives 0.33% (n = 330,000);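 active means mean inhibition over replicate wells above about 20%, limit read from the data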;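 further: 0% = compound-free wells with enzyme and 100% = wells lacking proteasome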
Target sequence (Q9Y5K5 whole entry, looked up): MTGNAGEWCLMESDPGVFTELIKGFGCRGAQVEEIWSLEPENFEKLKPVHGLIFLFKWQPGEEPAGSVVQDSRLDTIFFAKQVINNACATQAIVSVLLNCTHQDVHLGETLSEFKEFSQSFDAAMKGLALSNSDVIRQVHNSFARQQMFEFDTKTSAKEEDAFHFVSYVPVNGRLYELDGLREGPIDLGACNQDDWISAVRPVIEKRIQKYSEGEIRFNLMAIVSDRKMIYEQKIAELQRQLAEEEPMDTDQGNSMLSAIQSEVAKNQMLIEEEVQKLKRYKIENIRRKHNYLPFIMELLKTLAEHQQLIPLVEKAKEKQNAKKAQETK
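Material: Human UCH37 enzyme supplied as purified proteasome complex | Schedule: 30 min preincubation with enzyme, 25 min cleavage at room temperature | Detection: AMC fluorescence 355/460 nm | Measure: % inhibition of Ub-AMC cleavage fluorescence | Controls: Wells without proteasome as full block, compound-free enzyme plus substrate as uninhibited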
Numbers without * were called inactive; / = not tested or not shown. Only some compounds are listed: those with a hit (about 3.6% of all), similar ones and a draw of the others.

SMILES	ATG4B inhibitor	GRIN3A LBD mod	SENP1 FRET inh	NadD block	UCH37 DUB inh
O=[N+]([O-])c1cccc2ccc(/C=C/c3ccc(Cl)cc3)nc12	3	21*	13	11	3
COC(=O)/C=C1\SC(=NC(=O)c2ccc(-c3ccccc3)cc2)NC1=O	15	5	-1	31*	3
C#CCOCCOCCOCCNc1nc(N2CCN(C(=O)CCCCCCCCCCNC(=O)[C@H](CCCCN)n3cc(C)nn3)CC2)nc(N2CCN(C(=O)CCCCCCCCCCNC(=O)[C@@H]([C@H](C)CC)n3cc(CCCCCN)nn3)CC2)n1	/	/	-16	51*	/
O=c1c2c3nc4ccccc4nc3n(N=Cc3ccncc3)c2ncn1-c1ccccc1	/	/	/	/	-4
O=c1c2ccccc2sc2ccccc12	-12	1	-212	-6	-35
O=C(Nc1ccc(Cl)cc1)c1cccs1	0	2	1	-5	2
O=C(O)c1cccc(NC(=S)NC(NC(=O)c2ccccc2[N+](=O)[O-])C(Cl)(Cl)Cl)c1 (stereo not drawn)	-9	-4	3	-4	-3
COc1ccc2[nH]c(=O)c3c(c2c1)OC(C)(C)C=C3	2	1	-1	1	-77
CCOC(=O)c1c(N=CN(C)C)sc(C=NNc2ccccc2)c1-c1ccccc1Cl	/	/	/	/	-5
O=C(Nc1ccc(NC(=O)c2cccs2)cc1Cl)c1ccco1	-2	4	1	-6	-31
CN(C)c1ccc(N=Nc2cccc3ccoc23)cc1	8	22*	5	-7	/
COC(=O)c1ccc(NC(=O)CSC2=NC(=O)C(c3ccccc3)C(=O)N2)cc1 (stereo not drawn)	-8	12*	2	1	6
COC(=O)c1cccc(NC(=O)Nc2ccc(Cl)cc2)c1	5	35*	1	0	0
Clc1ccc(/C=N/Nc2ncnc3ccccc23)cc1Cl	-5	17*	4	1	/
O=C1C(Oc2ccccc2)C(c2ccc3c(c2)OCO3)N1CCc1ccc(F)cc1 (stereo not drawn)	-9	13*	0	-4	4
CCCC(=O)Nc1ccc(-c2nc3cc(C)ccc3o2)cc1	-6	14*	-3	-13	-38
COc1ccc(CCNC(=O)C/C(C)=N/NC(=O)C23CC4CC(CC(C4)C2)C3)cc1OC	-8	30*	3	5	/
Cc1cc(C(=O)NN=Cc2ccc3c(c2)OCO3)c(C)n1-c1ccc(F)cc1	/	/	/	/	-3
CCc1ccc(C(=O)NN=C(C)c2ccncc2)s1	/	/	/	/	5
CCn1c2ccccc2c2cc(C=Nn3c(-c4cc(C)[nH]n4)n[nH]c3=S)ccc21	/	/	/	/	2
COc1ccc(CN(C(=S)Nc2ccccc2)C2CC(=O)N(c3ccccc3)C2=O)cc1 (stereo not drawn)	-10	37*	0	-3	0
CC(C)(C)NC(=O)C1CCC(CNS(=O)(=O)c2cccc3nsnc23)CC1 (stereo not drawn)	-4	10*	5	-5	4
CCOC(=O)c1ccc2nc(NC(=O)c3ccco3)sc2c1	-6	16*	-149	-10	-2
C(=C/c1nccc2c1[nH]c1ccccc12)/c1ccc2c(c1)OCO2	2	13*	-36	19	-273
COc1ccc(NC(=S)NCCc2c[nH]c3ccccc23)cc1	8	26*	2	-2	3
SMILES	ATG4B inhibitor	GRIN3A LBD mod	SENP1 FRET inh	NadD block	UCH37 DUB inh
O=C(NN=Cc1cc([N+](=O)[O-])ccc1N1CCCC1)c1ccccn1	/	/	/	/	2
COc1ccc(C(=O)Nc2ccc(NC(=O)c3cccs3)cn2)cc1	0	17*	12	-2	-25
Cc1nc2ccc(S(=O)(=O)Nc3ccc(-c4nc5cccnc5s4)cc3)cc2s1	-6	0	-32	10	/
c1ccc(-c2nnsc2Sc2ccccn2)cc1	-6	14*	3	-8	7
Cc1ccc(C=NNc2cc(C)nc(NCc3ccccc3)n2)cc1	/	/	/	/	2
C(=NN1CCN(C2c3ccccc3-c3ccccc32)CC1)c1cccnc1	/	/	/	/	6
CCOc1cc(/C=C/c2ccc3cccc([N+](=O)[O-])c3n2)cc(Cl)c1O	-16	6	7	27	4
CCOC(=O)c1cc(C#N)c(Oc2ccccc2)nc1-c1ccccc1	-7	13*	1	-4	3
COc1cccc(COC(=O)c2cc(S(=O)(=O)N3CCCCC3)ccc2N2CCOCC2)c1OC	-13	19*	0	-6	4
O=C1CS/C(=N/N=Cc2cccs2)N1	/	/	/	/	14
C[C@@H]1CN([C@H](C)CO)C(=O)c2cc(NC(=O)Nc3ccc(C(F)(F)F)cc3)ccc2O[C@H]1CN(C)S(=O)(=O)c1ccc(Cl)cc1	-6	19*	1	29	0

Source: PubChem (several laboratories)
